From ChEMBL document CHEMBL1139681, “Discovery of orally active butyrolactam 11beta-HSD1 inhibitors” (Bioorg Med Chem Lett, 2006)
pIC50, pKi: −log10 of the molar value.

Assays:
[1] = target: 11-beta-hydroxysteroid dehydrogenase 1 (Mus musculus, UniProt P50172); assay: Inhibition of mouse 11beta-HSD1
[2] = target: T1, 11-beta-hydroxysteroid dehydrogenase type 2 (Mus musculus, UniProt P51661); assay: Inhibition of mouse 11beta-HSD2
T1 sequence (P51661 whole entry): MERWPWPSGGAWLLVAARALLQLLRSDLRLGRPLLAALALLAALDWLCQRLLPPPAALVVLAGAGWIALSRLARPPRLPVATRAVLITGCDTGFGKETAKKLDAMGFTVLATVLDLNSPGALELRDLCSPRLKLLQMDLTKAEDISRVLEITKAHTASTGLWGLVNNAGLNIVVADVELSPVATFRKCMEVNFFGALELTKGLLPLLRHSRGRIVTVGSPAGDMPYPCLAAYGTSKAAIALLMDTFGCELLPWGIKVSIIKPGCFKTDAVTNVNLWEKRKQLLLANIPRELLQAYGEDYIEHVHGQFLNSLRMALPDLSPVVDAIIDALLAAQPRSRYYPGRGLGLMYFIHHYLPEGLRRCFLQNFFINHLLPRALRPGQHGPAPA

[3] = target: T2, 11-beta-hydroxysteroid dehydrogenase 1 (Homo sapiens, UniProt P28845); assay: Inhibition of human 11beta-HSD1 expressed in HEK293 cells; assay type: cell-based
T2 sequence (P28845 whole entry): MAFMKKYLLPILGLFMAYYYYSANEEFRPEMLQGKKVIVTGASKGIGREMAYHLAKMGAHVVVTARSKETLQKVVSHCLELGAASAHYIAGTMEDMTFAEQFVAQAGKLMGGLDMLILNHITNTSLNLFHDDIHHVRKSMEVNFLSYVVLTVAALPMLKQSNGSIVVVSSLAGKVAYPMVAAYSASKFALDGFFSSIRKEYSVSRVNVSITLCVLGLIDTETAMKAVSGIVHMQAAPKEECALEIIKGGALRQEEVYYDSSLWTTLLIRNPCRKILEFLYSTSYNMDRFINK

[4] = target: T2, 11-beta-hydroxysteroid dehydrogenase 1; assay: Inhibition of human 11beta-HSD1
[5] = target: T3, 11-beta-hydroxysteroid dehydrogenase type 2 (Homo sapiens, UniProt P80365); assay: Inhibition of human 11beta-HSD2
T3 sequence (P80365 whole entry): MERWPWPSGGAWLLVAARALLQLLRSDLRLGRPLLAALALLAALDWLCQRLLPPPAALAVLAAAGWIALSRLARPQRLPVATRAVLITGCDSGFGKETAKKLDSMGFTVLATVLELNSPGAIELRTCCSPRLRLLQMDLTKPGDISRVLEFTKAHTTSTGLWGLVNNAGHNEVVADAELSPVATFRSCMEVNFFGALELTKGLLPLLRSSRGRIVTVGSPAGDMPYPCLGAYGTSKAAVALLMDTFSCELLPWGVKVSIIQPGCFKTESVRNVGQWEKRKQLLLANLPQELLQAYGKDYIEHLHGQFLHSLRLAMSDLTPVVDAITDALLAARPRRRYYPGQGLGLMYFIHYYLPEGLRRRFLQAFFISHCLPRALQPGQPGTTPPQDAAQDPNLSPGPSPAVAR

[6] = Stability in mouse liver microsomes after 30 min; assay type: ADME, Microsome; details: for remaining at 0.5 h: liver microsomes, read-out: Stability
Method in brief: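 Percent parent remaining after a 30-min incubation with mouse liver microsomes.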

[7] = Bioavailability in mouse at 5 mg/kg, iv and 10 mg/kg, po; assay type: ADME, organism-based; details: in vivo
Method in brief: (§1)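 Mouse PK; parameters derived from iv dosing at 5 mg/kg and oral (po) dosing at 10 mg/kg.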

[8] = Plasma clearance in mouse at 5 mg/kg, iv and 10 mg/kg, po; assay type: ADME, organism-based; method in brief: as §1
[9] = Half life in mouse at 5 mg/kg, iv and 10 mg/kg, po; assay type: ADME, organism-based; details: in vivo; method in brief: as §1
[10] = system: Mus musculus; assay: Lowering of plasma insulin level in DIO C57BL/6J mouse at 30 mg/kg, po after 4hrs fasting; assay type: functional
Method in brief: (§2)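 Male C57BL/6J mice (5–6 weeks at purchase) made obese on high-fat diet, group-housed, 12 h light/dark cycle. Conditioned to oral gavage beforehand; assigned to groups of equal mean body weight. Dosed po bid (08:00, 15:00) in 1% Tween 80 in water, 4 ml/kg, for 14 days; lean and high-fat vehicle controls. Plasma analytes measured after 4 h fast; Dunnett's test.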

[11] = target: 11-beta-hydroxysteroid dehydrogenase 1 (Mus musculus) (UniProt P50172); assay: Inhibition of DIO mouse epididymal fat pad 11beta-HSD1 at 30 mg/kg, po after 7 hrs; assay type: organism-based; parameters: dose 30 mg/kg
Sequence of 11-beta-hydroxysteroid dehydrogenase 1 (Mus musculus) (P50172 whole entry, looked up): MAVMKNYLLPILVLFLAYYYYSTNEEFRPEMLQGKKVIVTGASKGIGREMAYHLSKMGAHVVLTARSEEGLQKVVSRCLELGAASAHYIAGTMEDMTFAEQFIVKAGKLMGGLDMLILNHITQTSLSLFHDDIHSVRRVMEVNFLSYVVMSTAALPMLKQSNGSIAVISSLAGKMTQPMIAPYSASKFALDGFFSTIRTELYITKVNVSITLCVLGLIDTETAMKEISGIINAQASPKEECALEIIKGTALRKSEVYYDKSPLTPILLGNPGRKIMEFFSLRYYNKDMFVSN
Method in brief: (§3)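 DIO mice given a single 30 mpk dose; 11β-HSD1 inhibition in liver and fat measured ex vivo at 1, 7 and 16 h post-dose.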

[12] = system: Mus musculus; assay: Effect on body weight in DIO C57BL/6J mouse at 30 mg/kg, po; assay type: functional; method in brief: as §2
[13] = target: 11-beta-hydroxysteroid dehydrogenase 1 (Mus musculus) (UniProt P50172); assay: Inhibition of DIO mouse liver 11beta-HSD1at 30 mg/kg, po after 16 hrs; assay type: organism-based; parameters: dose 30 mg/kg; details: at 30 mg/kg; method in brief: as §3
[14] = target: 11-beta-hydroxysteroid dehydrogenase 1 (Mus musculus) (UniProt P50172); assay: Inhibition of DIO mouse liver 11beta-HSD1at 30 mg/kg, po after 7 hrs; assay type: organism-based; parameters: dose 30 mg/kg; details: at 30 mg/kg; method in brief: as §3
[15] = target: 11-beta-hydroxysteroid dehydrogenase 1 (Mus musculus) (UniProt P50172); assay: Inhibition of DIO mouse liver 11beta-HSD1at 30 mg/kg, po after 1 hr; assay type: organism-based; parameters: dose 30 mg/kg; details: at 30 mg/kg; method in brief: as §3
[16] = system: Mus musculus; assay: Lowering of plasma glucose level in DIO C57BL/6J mouse at 30 mg/kg, po after 4 hr fasting; assay type: functional; method in brief: as §2
[17] = system: Mus musculus; assay: Effect on plasma triglyceride level in DIO C57BL/6J mouse at 30 mg/kg, po after 4 hr fasting; assay type: functional; method in brief: as §2
[18] = target: 11-beta-hydroxysteroid dehydrogenase 1 (Mus musculus) (UniProt P50172); assay: Inhibition of DIO mouse epididymal fat pad 11beta-HSD1 at 30 mg/kg, po after 16 hrs; assay type: organism-based; parameters: dose 30 mg/kg; method in brief: as §3
[19] = target: 11-beta-hydroxysteroid dehydrogenase 1 (Mus musculus) (UniProt P50172); assay: Inhibition of DIO mouse epididymal fat pad 11beta-HSD1 at 30 mg/kg, po after 1 hr; assay type: organism-based; parameters: dose 30 mg/kg; method in brief: as §3
[20] = system: Mus musculus; assay: Lowering of plasma glucose level in DIO C57BL/6J mouse at 5 mg/kg, po after 4 hr fasting; assay type: functional; method in brief: as §2
[21] = system: Mus musculus; assay: Lowering of plasma insulin level in DIO C57BL/6J mouse at 5 mg/kg, po after 4 hr fasting; assay type: functional; method in brief: as §2
[22] = system: Mus musculus; assay: Effect on plasma triglyceride level in DIO C57BL/6J mouse at 5 mg/kg, po after 4hrs fasting; assay type: functional; method in brief: as §2
[23] = system: Mus musculus; assay: Effect on body weight in DIO C57BL/6J mouse at 5 mg/kg, po; assay type: functional; method in brief: as §2

Sequence of 11-beta-hydroxysteroid dehydrogenase 1 (Mus musculus, UniProt P50172) (P50172 whole entry): as the sequence (P50172 whole entry, looked up) above

Row | Structure (SMILES) | pIC50 [1] | pIC50 [2] | pIC50 [3] | pIC50 [4] | pIC50 [5] | remaining at 0.5 h [6] [%] | further results
1 | CC1(C)C(=O)N([C@H]2C3CC4CC2C[C@](c2nnn[nH]2)(C4)C3)CC1COc1ccc(C(F)(F)F)cn1 (some centres undefined) | 6.37 | 5.80 | 6.64 | 6.51 | 6.20 |  | 
2 | CC1(C)C(=O)N([C@H]2C3CC4CC2C[C@](C(N)=O)(C4)C3)CC1COc1ccc(C#N)cn1 (some centres undefined) | 8.70 | 5.00 |  |  |  | 97 | Activity [10]: 1.31 ng/mL; inhibition [11]: 71%; Activity [12]: 40.7 g; inhibition [13]: 67%; bioavailability [7]: 76.6%; inhibition [14]: 94%; inhibition [15]: 99%; Activity [16]: 164.7 mg/dL; Activity [17]: 33.3 mg/dL; inhibition [18]: 46%; clearance [8]: 33.3 mL/min/kg; half-life [9]: 1.3 h
3 | NC(=O)[C@]12CC3CC(C1)[C@@H](N1CCC(Cc4ccccc4)C1=O)C(C3)C2 (some centres undefined) |  |  |  | 7.46 | < 4.52 |  | 
4 | CC1(C)C(=O)N([C@H]2C3CC4CC2C[C@](C(=N)NO)(C4)C3)CC1COc1ccc(C(F)(F)F)cn1 (some centres undefined) | 7.85 | 4.22 |  |  |  | 67 | 
5 | CC1(C)C(=O)N([C@H]2C3CC4CC2C[C@](C(N)=O)(C4)C3)CC1COc1ccc(-n2ccnc2)cc1 (some centres undefined) | 7.39 | 4.85 | 7.55 | 7.12 | 5.74 | 28 | 
6 | CC1(C)C(=O)N([C@H]2C3CC4CC2C[C@](C(=N)N)(C4)C3)CC1COc1ccc(C(F)(F)F)cn1 (some centres undefined) | 6.96 | < 4.00 |  |  |  | 100 | 
7 | O=C1C(Cc2ccccc2)CCN1[C@H]1C2CC3CC1C[C@](O)(C3)C2 (some centres undefined) |  |  |  | 6.08 | < 5.00 |  | 
8 | O=C1C(Cc2ccccc2)CCN1C1CCCCC1 (centres undefined) |  |  |  | 6.97 | < 5.00 |  | 
9 | CC#C[C@]1(O)CC[C@H]2[C@@H]3CCC4=CC(=O)CCC4=C3[C@@H](c3ccc(N(C)C)cc3)C[C@@]21C [MIFEPRISTONE] |  |  |  |  |  |  | Activity [10]: 1.5 ng/mL; Activity [12]: 39.5 g; Activity [16]: 147.5 mg/dL; Activity [17]: 43.2 mg/dL
10 | CC1(C)C(=O)N([C@H]2C3CCCC2C[C@@H](C(N)=O)C3)CC1COc1ccc(C#N)cn1 (stereo in doubt; 31) [listing 2 of 2 here] |  |  |  |  |  |  | inhibition [11]: 30%; inhibition [19]: 68%; inhibition [13]: 14%; inhibition [14]: 33%; inhibition [15]: 73%; inhibition [18]: 17%
11 | CC1(C)C(=O)N(C23CCC(C(N)=O)(CC2)CC3)CC1COc1ccc(C#N)cn1 (centres undefined) | 8.00 | 4.00 |  |  |  | 91 | 
12 | O=C1C(Cc2ccccc2)CCN1C1C2CC3CC(C2)CC1C3 (centres undefined) |  |  |  | 7.19 | < 5.00 |  | 
13 | CC1(C)C(=O)N(C2CCCN(C(N)=O)CC2)CC1COc1ccc(C#N)cn1 (centres undefined) |  |  |  |  |  |  | pKi [1]: 6.60; pKi [4]: 6.72
14 | CN(CCOc1ccc(CC2SC(=O)NC2=O)cc1)c1ccccn1 (centres undefined) [ROSIGLITAZONE] |  |  |  |  |  |  | Activity [20]: 143.4 mg/dL; Activity [21]: 0.97 ng/mL; Activity [22]: 50.8 mg/dL; Activity [23]: 41.6 g
15 | CC1(C)C(=O)N([C@H]2C3CC4CC2C[C@](C(N)=O)(C4)C3)CC1COc1ccc(-n2cncn2)cc1 (some centres undefined) | 7.49 | 5.10 | 7.37 | 7.39 | 5.80 |  | 
16 | CCOC(=O)[C@H]1[C@@H]2CCC(N3CC(COc4ccc(C#N)cn4)C(C)(C)C3=O)CC[C@@H]21 (some centres undefined) |  | < 4.00 | 6.29 |  | < 4.52 |  | pKi [1]: 6.59; pKi [4]: 7.30

The next lines start with results.

Row | pIC50 [1] | pIC50 [2] | pIC50 [3] | pIC50 [4] | pIC50 [5] | remaining at 0.5 h [6] [%] | Structure (SMILES) | further results
17 | 8.52 | < 4.30 | 7.41 | 8.15 | 4.82 |  | CC1(C)C(=O)N([C@H]2C3CCCC2C[C@@H](C(N)=O)C3)CC1COc1ccc(C#N)cn1 (stereo in doubt; 31) [listing 1 of 2 here] | Stability ([6]; microsomes, 0.5 h): 88%; bioavailability [7]: 63.9%; clearance [8]: 23.3 mL/min/kg; half-life [9]: 1.3 h
18 |  | < 4.00 | 6.29 |  | < 4.00 | 12 | CC1(C)C(=O)N([C@H]2C3CCCC2C[C@H](C(N)=O)C3)CC1COc1ccc(C#N)cn1 (some centres undefined) | pKi [1]: 7.77; pKi [4]: 7.54
19 | 8.05 | 4.00 | 7.34 | 8.30 | 4.66 | 92 | CC1(C)C(=O)N([C@H]2C3CCCC2C[C@@H](C(N)=O)C3)CC1COc1ccc(C#N)cn1 (stereo in doubt; 32) | 
20 | 5.00 |  |  |  |  |  | N#Cc1ccc(OCC2CC(=O)N(C3CCCCCC3)C2)nc1 (centres undefined) | 
21 | 7.21 | 4.00 |  |  |  |  | CC1(C)C(=O)N(C2CCCCCC2)CC1COc1ccc(C#N)cn1 (centres undefined) | 
22 | 7.12 |  |  |  |  |  | C[C@H]1C(=O)N(C2CCCCCC2)C[C@@H]1COc1ccc(C#N)cn1 | 
